According to ChEMBL document CHEMBL1255444, “In vitro antibacterial activities of JNJ-Q2, a new broad-spectrum fluoroquinolone” (Antimicrob Agents Chemother, 2010):
Values after ≈ are worked out from the molar mass of the structure shown. Active and inactive are the calls of the source. No cut-off for these calls is given here.

Tests used:
[1] = tested on: Streptococcus pneumoniae; assay: Antibacterial activity against Streptococcus pneumoniae ATCC 49619 by broth microdilution method; assay type: functional
How it was run: (§1)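 MICs by CLSI M07-A7 broth microdilution in cation-adjusted Mueller-Hinton medium. For S. pneumoniae the medium was supplemented with 5% lysed horse blood. CLSI quality control strains were run alongside as appropriate.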

[2] = tested on: Haemophilus influenzae; assay: Antibacterial activity against Haemophilus influenzae by broth microdilution method; assay type: functional; how it was run: as §1
[3] = tested on: Moraxella catarrhalis; assay: Antibacterial activity against Moraxella catarrhalis by broth microdilution method; assay type: functional; how it was run: as §1
[4] = tested on: Escherichia coli; assay: Antibacterial activity against ciprofloxacin-resistant Escherichia coli by broth microdilution method; assay type: functional
How it was run: (§2)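 CLSI M07-A7 broth microdilution MIC. Medium was cation-adjusted Mueller-Hinton broth. For S. pneumoniae it was Mueller-Hinton supplemented with 5% lysed horse blood. CLSI quality-control strains were included as appropriate.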

[5] = tested on: Serratia marcescens; assay: Antibacterial activity against Serratia marcescens by broth microdilution method; assay type: functional; how it was run: as §1
[6] = tested on: Proteus mirabilis; assay: Antibacterial activity against Proteus mirabilis by broth microdilution method; assay type: functional; how it was run: as §1
[7] = tested on: Citrobacter freundii; assay: Antibacterial activity against Citrobacter freundii by broth microdilution method; assay type: functional; how it was run: as §1
[8] = tested on: Staphylococcus aureus; assay: Antibacterial activity against Staphylococcus aureus […] by broth microdilution method; assay type: functional; how it was run: as §2
[9] = tested on: Staphylococcus aureus; assay: Antibacterial activity against methicillin-susceptible Staphylococcus aureus by broth microdilution method; assay type: functional
[10] = tested on: Staphylococcus aureus; assay: Antibacterial activity against methicillin-resistant Staphylococcus aureus by broth microdilution method; assay type: functional; how it was run: as §2
[11] = tested on: Staphylococcus aureus; assay: Antibacterial activity against methicillin-, ciprofloxacin-resistant Staphylococcus aureus by broth microdilution method; assay type: functional; how it was run: as §2
[12] = tested on: Staphylococcus epidermidis; assay: Antibacterial activity against methicillin-susceptible Staphylococcus epidermidis by broth microdilution method; assay type: functional
[13] = tested on: Staphylococcus epidermidis; assay: Antibacterial activity against methicillin-resistant Staphylococcus epidermidis by broth microdilution method; assay type: functional
[14] = tested on: Staphylococcus epidermidis; assay: Antibacterial activity against methicillin-, ciprofloxacin-resistant Staphylococcus epidermidis by broth microdilution method; assay type: functional
[15] = tested on: Enterococcus faecalis; assay: Antibacterial activity against Enterococcus faecalis ATCC 29212 by broth microdilution method; assay type: functional; how it was run: as §1
[16] = tested on: Enterococcus faecium; assay: Antibacterial activity against Enterococcus faecium by broth microdilution method; assay type: functional; how it was run: as §1
[17] = tested on: Staphylococcus aureus; assay: Antibacterial activity against methicillin-resistant Staphylococcus aureus isolate OC8525 harboring wild type quinolone resistance-determining region assessed as >= 4 fold increase in bactericidal activity by broth microdilution method in presence of 20 ug/ml reserpine; assay type: functional, organism-based
[18] = tested on: Staphylococcus aureus; assay: Antibacterial activity against methicillin-resistant Staphylococcus aureus isolate OC11696 assessed as >= 4 fold increase in bactericidal activity by broth microdilution method in presence of 20 ug/ml reserpine; assay type: functional, organism-based
[19] = tested on: Staphylococcus aureus; assay: Antibacterial activity against methicillin-resistant Staphylococcus aureus isolate OC12501 assessed as >= 4 fold increase in bactericidal activity by broth microdilution method in presence of 20 ug/ml reserpine; assay type: functional, organism-based
[20] = tested on: Staphylococcus aureus; assay: Antibacterial activity against methicillin-resistant Staphylococcus aureus isolate OC8530 harboring gyrA S84L and parC I143V mutant gene assessed as >= 4 fold increase in bactericidal activity by broth microdilution method in presence of 20 ug/ml reserpine; assay type: functional, organism-based
[21] = tested on: Staphylococcus aureus; assay: Antibacterial activity against methicillin-resistant Staphylococcus aureus isolate OC4222 harboring gyrA S84L and parC S80F mutant gene assessed as >= 4 fold increase in bactericidal activity by broth microdilution method in presence of 20 ug/ml reserpine; assay type: functional, organism-based
[22] = tested on: Staphylococcus aureus; assay: Antibacterial activity against methicillin-resistant Staphylococcus aureus isolate OC17042 harboring gyrA S84L/G106D, parC S80F and parE D732N mutant gene assessed as >= 4 fold increase in bactericidal activity by broth microdilution method in presence of 20 ug/ml reserpine; assay type: functional, organism-based
[23] = tested on: Staphylococcus aureus; assay: Antibacterial activity against methicillin-resistant Staphylococcus aureus isolate OC11521 harboring gyrA S84L/S85P, parC E84G mutant gene assessed as >= 4 fold increase in bactericidal activity by broth microdilution method in presence of 20 ug/ml reserpine; assay type: functional, organism-based
[24] = tested on: Streptococcus pneumoniae; assay: Antibacterial activity against ciprofloxacin-resistant Streptococcus pneumoniae by broth microdilution method; assay type: functional; how it was run: as §2
[25] = tested on: Streptococcus pyogenes; assay: Antibacterial activity against Streptococcus pyogenes by broth microdilution method; assay type: functional; how it was run: as §1
[26] = tested on: Streptococcus agalactiae; assay: Antibacterial activity against Streptococcus agalactiae by broth microdilution method; assay type: functional; how it was run: as §1
[27] = Antibacterial activity against Streptococcus sp. group C by broth microdilution method; assay type: functional
How it was run: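 MICs by broth microdilution following CLSI M07-A7 in cation-adjusted Mueller-Hinton medium, using isolates from the J&JPRD culture collection. CLSI quality control strains were included as appropriate.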

[28] = tested on: Klebsiella aerogenes; assay: Antibacterial activity against Enterobacter aerogenes by broth microdilution method; assay type: functional; how it was run: as §1
[29] = tested on: Providencia stuartii; assay: Antibacterial activity against Providencia stuartii by broth microdilution method; assay type: functional; how it was run: as §1
[30] = tested on: Pseudomonas aeruginosa; assay: Antibacterial activity against Pseudomonas aeruginosa ATCC 27853 by broth microdilution method; assay type: functional; how it was run: as §1
[31] = tested on: Staphylococcus aureus; assay: Antibacterial activity against methicillin-resistant Staphylococcus aureus isolate OC8532 harboring wild type quinolone resistance-determining region by agar dilution method; assay type: functional
How it was run: (§3)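 CLSI agar dilution MIC on cation-adjusted Mueller-Hinton medium. These were the MIC values used for the resistance studies, and CLSI quality-control strains were included as appropriate.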

[32] = tested on: Staphylococcus aureus; assay: Antibacterial activity against methicillin-resistant Staphylococcus aureus isolate OC8525 harboring wild type quinolone resistance-determining region by agar dilution method; assay type: functional; how it was run: as §3
[33] = tested on: Staphylococcus aureus; assay: Antibacterial activity against methicillin-resistant Staphylococcus aureus isolate OC11150 harboring gyrA S84L and parC S80Y mutant gene by agar dilution method; assay type: functional
How it was run: (§4)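 MICs for the resistance-selection studies were determined by CLSI agar dilution on Mueller-Hinton medium. For S. pneumoniae the medium was supplemented with 5% lysed horse blood. For MRSA fluctuation-assay strains an arithmetic agar dilution scheme was used for a more precise MIC.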

[34] = tested on: Staphylococcus aureus; assay: Antibacterial activity against methicillin-resistant Staphylococcus aureus isolate OC15425 harboring gyrA S84L and parC S80F mutant gene by agar dilution method; assay type: functional; how it was run: as §4

For `CO/N=C1\CN(c2nc3c(cc2F)c(=O)c(C(=O)O)cn3C2CC2)CC1CN` (configuration not stated) [GEMIFLOXACIN], the MIC50 [1] was 0.03 µg/mL (≈ 0.077 µM), the MIC90 [1] was 0.5 µg/mL (≈ 1.28 µM) and the MIC50 [2] was at most 0.004 µg/mL. It also gave an MIC90 [2] of 0.008 µg/mL (≈ 0.0205 µM), an MIC [3] of at most 0.015 µg/mL and an MIC50 [3] of at most 0.015 µg/mL. The MIC90 [3] was at most 0.015 µg/mL, the MIC50 [4] was 32 µg/mL (≈ 82.2 µM) and the MIC90 [4] was 64 µg/mL (≈ 164 µM). It also gave an MIC50 [5] of 0.25 µg/mL (≈ 0.642 µM), an MIC90 [5] of 0.5 µg/mL (≈ 1.28 µM) and an MIC50 [6] of 0.12 µg/mL (≈ 0.308 µM). It also gave an MIC90 [6] of 0.25 µg/mL (≈ 0.642 µM), an MIC50 [7] of 1 µg/mL (≈ 2.57 µM) and an MIC90 [7] of over 4 µg/mL.
For `CN[C@H](CC(C)C)C(=O)N[C@H]1C(=O)N[C@@H](CC(N)=O)C(=O)N[C@H]2C(=O)N[C@H]3C(=O)N[C@H](C(=O)N[C@H](C(=O)O)c4cc(O)cc(O)c4-c4cc3ccc4O)[C@H](O)c3ccc(c(Cl)c3)Oc3cc2cc(c3O[C@@H]2O[C@H](CO)[C@@H](O)[C@H](O)[C@H]2O[C@H]2C[C@](C)(N)[C@H](O)[C@H](C)O2)Oc2ccc(cc2Cl)[C@H]1O` [VANCOMYCIN], the MIC50 [8] was 1 µg/mL (≈ 0.69 µM), the MIC90 [8] was 1 µg/mL (≈ 0.69 µM) and the MIC50 [9] was 1 µg/mL (≈ 0.69 µM). The MIC90 [9] was 2 µg/mL (≈ 1.38 µM), the MIC50 [10] was 1 µg/mL (≈ 0.69 µM) and the MIC90 [10] was 1 µg/mL (≈ 0.69 µM). For the same molecule, the MIC50 [11] was 1 µg/mL (≈ 0.69 µM), the MIC90 [11] was 1 µg/mL (≈ 0.69 µM) and the MIC50 [12] was 2 µg/mL (≈ 1.38 µM). It also gave an MIC90 [12] of 2 µg/mL (≈ 1.38 µM), an MIC50 [13] of 2 µg/mL (≈ 1.38 µM) and an MIC90 [13] of 2 µg/mL (≈ 1.38 µM). The MIC50 [14] was 2 µg/mL (≈ 1.38 µM), the MIC90 [14] was 2 µg/mL (≈ 1.38 µM) and the MIC50 [15] was 2 µg/mL (≈ 1.38 µM). It also gave an MIC90 [15] of over 16 µg/mL, an MIC50 [16] of over 16 µg/mL and an MIC90 [16] of over 16 µg/mL.
With `CCn1cc(C(=O)O)c(=O)c2cc(F)c(N3CCNCC3)cc21` the Activity [17] was “Active”, the Activity [18] was “Active” and the Activity [19] was “Active”. For the same molecule, the Activity [20] was “Active”, the Activity [21] was “Active” and the Activity [22] was “Active”. The Activity [23] was “Active”.
`O=C(O)c1cn(C2CC2)c2cc(N3CCNCC3)c(F)cc2c1=O` [CIPROFLOXACIN] showed an MIC50 [24] of 32 µg/mL (≈ 96.6 µM), an MIC90 [24] of 64 µg/mL (≈ 193 µM) and an MIC50 [8] of 16 µg/mL (≈ 48.3 µM). For the same molecule, the MIC90 [8] was over 32 µg/mL, the MIC50 [10] was 16 µg/mL (≈ 48.3 µM) and the MIC90 [10] was over 32 µg/mL. The MIC50 [11] was over 32 µg/mL, the MIC90 [11] was 32 µg/mL (≈ 96.6 µM) and the MIC50 [12] was 0.25 µg/mL (≈ 0.754 µM). It also gave an MIC90 [12] of 0.5 µg/mL (≈ 1.51 µM), an MIC50 [13] of 16 µg/mL (≈ 48.3 µM) and an MIC90 [13] of 64 µg/mL (≈ 193 µM). For the same molecule, the MIC50 [14] was 64 µg/mL (≈ 193 µM), the MIC90 [14] was 128 µg/mL (≈ 386 µM) and the MIC50 [25] was 0.5 µg/mL (≈ 1.51 µM). The MIC90 [25] was 1 µg/mL (≈ 3.02 µM), the MIC50 [26] was 1 µg/mL (≈ 3.02 µM) and the MIC90 [26] was 1 µg/mL (≈ 3.02 µM). It also gave an MIC50 [27] of 0.25 µg/mL (≈ 0.754 µM), an MIC90 [27] of 1 µg/mL (≈ 3.02 µM) and an MIC50 [15] of 1 µg/mL (≈ 3.02 µM). For the same molecule, the MIC90 [15] was over 16 µg/mL, the MIC50 [16] was 4 µg/mL (≈ 12.1 µM) and the MIC90 [16] was over 16 µg/mL. The MIC [2] was 0.008 µg/mL (≈ 0.0241 µM), the MIC50 [2] was 0.008 µg/mL (≈ 0.0241 µM) and the MIC90 [2] was 0.015 µg/mL (≈ 0.0453 µM). It also gave an MIC50 [3] of 0.06 µg/mL (≈ 0.181 µM), an MIC90 [3] of 0.06 µg/mL (≈ 0.181 µM) and an MIC50 [4] of 64 µg/mL (≈ 193 µM). It also gave an MIC90 [4] of 256 µg/mL (≈ 773 µM), an MIC50 [28] of 0.03 µg/mL (≈ 0.0905 µM) and an MIC90 [28] of 0.03 µg/mL (≈ 0.0905 µM). The MIC50 [5] was 0.12 µg/mL (≈ 0.362 µM), the MIC90 [5] was 0.25 µg/mL (≈ 0.754 µM) and the MIC50 [6] was 0.03 µg/mL (≈ 0.0905 µM). The MIC90 [6] was 0.06 µg/mL (≈ 0.181 µM), the MIC50 [29] was 32 µg/mL (≈ 96.6 µM) and the MIC90 [29] was 64 µg/mL (≈ 193 µM). It also gave an MIC50 [7] of 2 µg/mL (≈ 6.04 µM), an MIC90 [7] of over 4 µg/mL and an MIC50 [30] of 0.25 µg/mL (≈ 0.754 µM). The MIC90 [30] was 0.5 µg/mL (≈ 1.51 µM), the MIC [31] was 0.6 µg/mL (≈ 1.81 µM) and the MIC [32] was 3 µg/mL (≈ 9.05 µM). The MIC [33] was 12 µg/mL (≈ 36.2 µM) and the MIC [34] was 12 µg/mL (≈ 36.2 µM).
